How the values were obtained:
Homo sapiens = organism: Homo sapiens; test: Inhibition of recombinant human Plk4 S34T mutant (1 to 273 residues) at 1 uM using casein as substrate measured after 120 mins in presence of [gamma33P]ATP by scintillation counting method relative to control
[1] = target: PI3-kinase p110-alpha/p85-alpha (Homo sapiens) (UniProt P27986+P42336); test: Inhibition of recombinant full-length human PI3K p110alpha/p85alpha at 1 uM using phosphatidylinositol-4, 5-bisphosphate as substrate measured after 40 mins by fluorescence assay relative to control; format: protein-complex assay
[2] = target: Serine/threonine-protein kinase 33 (Homo sapiens) (UniProt Q9BYT3); test: Inhibition of recombinant full-length human STK33 at 1 uM using myelin basic protein as substrate measured after 40 mins in presence of [gamma33P]ATP by scintillation counting method relative to control
A549 = test: Antiproliferative activity against human A549 cells assessed as inhibition of cell viability at 10 uM after 72 hrs by CCK-8 assay relative to control; format: functional; conditions: A549, 72 h
Procedure, shortened: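 Single-concentration viability screen using CCK-8. Cells were seeded at 3000/well and treated for 72 h. A450 read after 1-4 h with reagent. Percent inhibition calculated against untreated control and blank wells as (Ac−As)/(Ac−Ab)×100%.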

[3] = target: Protein kinase C beta type (Homo sapiens) (UniProt P05771); test: Inhibition of recombinant human PKCbeta1 (2 to end residues) at 1 uM using histone H1 as substrate measured after 40 mins in presence of [gamma33P]ATP by scintillation counting method relative to control
[4] = target: Serine/threonine-protein kinase ICK (Homo sapiens) (UniProt Q9UPZ9); test: Inhibition of recombinant human ICK (1 to 312 residues) at 1 uM using RRRFRPASPLRGPPK as substrate measured after 40 mins in presence of [gamma33P]ATP by scintillation counting method relative to control
[5] = target: Serine/threonine-protein kinase tousled-like 2 (Homo sapiens) (UniProt Q86UE8); test: Inhibition of human TLK2 (387 to end residues) at 1 uM using casein as substrate measured after 40 mins in presence of [gamma33P]ATP by scintillation counting method relative to control
Procedure, shortened: (§1)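 Percent inhibition of kinase activity at a single compound concentration, measured by the outsourced Eurofins KinaseProfiler panel. Values are the mean of two independent experiments.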

[6] = tested on: Dual specificity protein kinase TTK (Homo sapiens), P33981 [S389A]; test: Inhibition of recombinant full-length human TTK S389A mutant at 1 uM using MBP as substrate measured after 40 mins in presence of [gamma33P]ATP by scintillation counting method relative to control
[7] = target: Tyrosine-protein kinase Lck (Homo sapiens) (UniProt P06239); test: Inhibition of recombinant full-length human LCK at 1 uM using Cdc2 peptide as substrate measured after 40 mins in presence of [gamma33P]ATP by scintillation counting method relative to control
[8] = tested on: Mitogen-activated protein kinase 14 (Homo sapiens), Q16539 [T106M]; test: Inhibition of recombinant full-length human SAPK2a T106M mutant at 1 uM using myelin basic protein as substrate measured after 40 mins in presence of [gamma33P]ATP by scintillation counting method relative to control
[9] = target: Serine/threonine-protein kinase 38-like (Homo sapiens) (UniProt Q9Y2H1); test: Inhibition of recombinant human NDR2 (83 to end residues) at 1 uM using RSRSRSRSRSRSRSR as substrate measured after 120 mins in presence of [gamma33P]ATP by scintillation counting method relative to control
[10] = target: Serine/threonine-protein kinase DCLK2 (Homo sapiens) (UniProt Q8N568); test: Inhibition of recombinant human DCAMKL2 (376 to end residues) at 1 uM using KKLNRTLSFAEPG as substrate measured after 40 mins in presence of [gamma33P]ATP by scintillation counting method relative to control
Procedure, shortened: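 Single-point inhibition at 1 µM was measured in the Eurofins KinaseProfiler panel. Values are the mean of two independent experiments.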

[11] = Half life in CD-1 mouse liver microsomes at 2 uM in presence of NADPH measured up to 1 hr by HPLC analysis; format: ADME, Microsome
Procedure, shortened: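 Drug at 2 µM incubated at 37 °C with male liver microsomes at 1 mg/mL, in 0.1 M phosphate buffer pH 7.4 with MgCl2. After 5 min preincubation, reaction started with NADPH. Samples (n=3) taken at 0, 10, 20, 30, 45 and 60 min, quenched with ice-cold acetonitrile, spun, and analysed by HPLC. t1/2 derived from the fitted rate constant k.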

[12] = target: Serine/threonine-protein kinase Nek1 (Homo sapiens) (UniProt Q96PY6); test: Inhibition of recombinant human NEK1 (1 to 505 residues) at 1 uM using RLGRDKYKTLRQIRQ as substrate measured after 40 mins in presence of [gamma33P]ATP by scintillation counting method relative to control
[13] = target: Maternal embryonic leucine zipper kinase (Homo sapiens) (UniProt Q14680); test: Inhibition of recombinant human MELK (1 to 340 residues) at 1 uM using KKLNRTLSFAEPG as substrate measured after 40 mins in presence of [gamma33P]ATP by scintillation counting method relative to control
[14] = target: NUAK family SNF1-like kinase 2 (Homo sapiens) (UniProt Q9H093); test: Inhibition of recombinant full-length human NUAK2 at 1 uM using KKKVSRSGLYRSPSMPENLNRPR as substrate measured after 40 mins in presence of [gamma33P]ATP by scintillation counting method relative to control
[15] = target: Receptor-type tyrosine-protein kinase FLT3 (Homo sapiens) (UniProt P36888); test: Inhibition of recombinant human Flt3 (564 to end residues) at 1 uM using EAIYAAPFAKKK as substrate measured after 40 mins in presence of [gamma33P]ATP by scintillation counting method relative to control
[16] = tested on: Serine/threonine-protein kinase Nek4 (Homo sapiens), P51957 [P225A]; test: Inhibition of recombinant full-length human NEK4 P225A mutant at 1 uM using myelin basic protein as substrate measured after 40 mins in presence of [gamma33P]ATP by scintillation counting method relative to control
NCI-H1299 = test: Inhibition of colony formation in human H1299 cells after 12 days by crystal violet staining based assay; format: functional, cell-based
Procedure, shortened: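 Cells exposed to compound, then washed, trypsinized and reseeded at 300 cells per well in 6-well plates. Colonies grew 10-14 days (legend: 12 days), were fixed in methanol 30 min, stained overnight with 0.5% crystal violet and imaged.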

[17] = target: Serine/threonine-protein kinase SBK1 (Homo sapiens) (UniProt Q52WX2); test: Inhibition of recombinant full-length human SBK1 at 1 uM using KKLRRTLSVA as substrate measured after 120 mins in presence of [gamma33P]ATP by scintillation counting method relative to control
[18] = target: Tyrosine-protein kinase Srms (Homo sapiens) (UniProt Q9H3Y6); test: Inhibition of human SRMS at 1 uM by radiometric method relative to control; procedure, shortened: as §1

Chain of Serine/threonine-protein kinase tousled-like 2 (Homo sapiens) (Q86UE8 whole entry, looked up): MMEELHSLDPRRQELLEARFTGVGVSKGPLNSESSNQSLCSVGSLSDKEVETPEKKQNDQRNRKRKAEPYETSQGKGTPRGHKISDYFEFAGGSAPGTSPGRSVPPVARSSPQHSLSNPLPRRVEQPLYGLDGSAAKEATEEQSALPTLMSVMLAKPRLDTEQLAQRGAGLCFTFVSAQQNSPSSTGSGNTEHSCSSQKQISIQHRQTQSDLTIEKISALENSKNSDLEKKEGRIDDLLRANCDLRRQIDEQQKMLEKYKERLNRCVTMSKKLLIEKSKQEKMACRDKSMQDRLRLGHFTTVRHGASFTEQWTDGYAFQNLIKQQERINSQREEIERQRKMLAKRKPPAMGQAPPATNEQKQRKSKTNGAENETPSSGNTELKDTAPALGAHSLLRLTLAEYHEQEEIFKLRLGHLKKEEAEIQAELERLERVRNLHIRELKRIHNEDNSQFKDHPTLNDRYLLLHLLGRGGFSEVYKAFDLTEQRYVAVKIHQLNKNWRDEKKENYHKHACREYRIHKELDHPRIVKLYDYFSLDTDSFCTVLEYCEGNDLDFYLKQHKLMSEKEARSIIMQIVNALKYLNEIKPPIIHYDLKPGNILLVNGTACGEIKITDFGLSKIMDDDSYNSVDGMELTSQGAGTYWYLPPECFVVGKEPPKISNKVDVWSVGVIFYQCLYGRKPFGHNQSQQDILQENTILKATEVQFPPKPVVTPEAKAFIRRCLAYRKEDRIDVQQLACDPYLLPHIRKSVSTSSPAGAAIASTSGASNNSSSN
Chain of Tyrosine-protein kinase Lck (Homo sapiens) (P06239 2-509 limits assumed): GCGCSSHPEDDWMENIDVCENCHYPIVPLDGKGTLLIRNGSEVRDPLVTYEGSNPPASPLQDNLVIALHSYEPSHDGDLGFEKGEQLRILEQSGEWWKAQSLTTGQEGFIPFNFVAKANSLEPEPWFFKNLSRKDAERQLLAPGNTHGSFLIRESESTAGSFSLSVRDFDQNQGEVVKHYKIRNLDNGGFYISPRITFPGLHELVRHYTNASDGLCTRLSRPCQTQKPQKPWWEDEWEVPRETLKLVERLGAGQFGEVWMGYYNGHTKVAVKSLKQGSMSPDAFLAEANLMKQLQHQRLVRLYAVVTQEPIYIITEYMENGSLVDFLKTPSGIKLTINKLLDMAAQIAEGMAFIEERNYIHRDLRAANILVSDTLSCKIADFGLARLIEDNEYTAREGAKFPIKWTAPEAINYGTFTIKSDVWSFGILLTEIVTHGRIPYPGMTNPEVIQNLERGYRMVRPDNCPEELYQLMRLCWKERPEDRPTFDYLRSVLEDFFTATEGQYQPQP
Chain of Mitogen-activated protein kinase 14 (Homo sapiens), Q16539 [T106M] (Q16539 whole entry T106M): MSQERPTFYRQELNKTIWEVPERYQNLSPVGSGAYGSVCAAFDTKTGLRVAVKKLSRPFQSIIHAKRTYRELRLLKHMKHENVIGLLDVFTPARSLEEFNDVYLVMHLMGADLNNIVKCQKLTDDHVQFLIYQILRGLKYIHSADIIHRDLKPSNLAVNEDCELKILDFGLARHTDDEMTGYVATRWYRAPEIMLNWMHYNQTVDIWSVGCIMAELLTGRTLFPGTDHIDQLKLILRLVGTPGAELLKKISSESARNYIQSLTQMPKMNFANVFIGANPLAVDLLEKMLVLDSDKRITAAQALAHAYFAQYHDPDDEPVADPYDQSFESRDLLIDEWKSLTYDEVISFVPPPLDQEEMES
Chain of Serine/threonine-protein kinase 38-like (Homo sapiens) (Q9Y2H1 2-464 limits assumed): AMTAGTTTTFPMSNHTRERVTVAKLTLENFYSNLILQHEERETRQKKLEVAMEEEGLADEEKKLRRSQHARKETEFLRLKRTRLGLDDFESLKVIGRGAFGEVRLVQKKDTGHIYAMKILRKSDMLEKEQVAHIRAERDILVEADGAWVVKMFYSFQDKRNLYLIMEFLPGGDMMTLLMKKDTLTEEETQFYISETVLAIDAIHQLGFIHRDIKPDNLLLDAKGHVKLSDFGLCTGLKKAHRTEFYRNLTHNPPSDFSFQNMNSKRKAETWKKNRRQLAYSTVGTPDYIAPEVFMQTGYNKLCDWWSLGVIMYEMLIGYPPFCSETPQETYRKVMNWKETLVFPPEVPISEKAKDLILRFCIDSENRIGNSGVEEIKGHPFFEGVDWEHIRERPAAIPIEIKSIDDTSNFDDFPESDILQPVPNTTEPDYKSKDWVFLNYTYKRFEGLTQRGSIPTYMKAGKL
Chain of Maternal embryonic leucine zipper kinase (Homo sapiens) (Q14680 whole entry, looked up, the tested form may be a part): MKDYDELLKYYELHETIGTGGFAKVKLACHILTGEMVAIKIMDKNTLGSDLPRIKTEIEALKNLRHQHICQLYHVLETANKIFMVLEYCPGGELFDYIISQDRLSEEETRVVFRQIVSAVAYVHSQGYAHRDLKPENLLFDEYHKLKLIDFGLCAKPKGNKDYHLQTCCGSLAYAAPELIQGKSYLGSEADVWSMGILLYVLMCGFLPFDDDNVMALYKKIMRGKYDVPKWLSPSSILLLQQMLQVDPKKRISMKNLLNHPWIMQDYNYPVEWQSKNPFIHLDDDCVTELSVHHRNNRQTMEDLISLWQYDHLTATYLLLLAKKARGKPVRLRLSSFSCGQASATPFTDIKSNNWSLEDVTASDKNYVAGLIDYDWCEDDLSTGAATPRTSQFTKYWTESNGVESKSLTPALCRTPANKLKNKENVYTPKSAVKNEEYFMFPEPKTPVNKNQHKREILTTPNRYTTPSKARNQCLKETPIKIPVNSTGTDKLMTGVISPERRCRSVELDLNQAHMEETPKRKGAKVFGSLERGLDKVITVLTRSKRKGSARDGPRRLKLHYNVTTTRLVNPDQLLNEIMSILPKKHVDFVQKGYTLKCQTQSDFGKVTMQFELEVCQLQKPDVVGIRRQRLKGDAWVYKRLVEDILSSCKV
Chain of Serine/threonine-protein kinase DCLK2 (Homo sapiens) (Q8N568 whole entry): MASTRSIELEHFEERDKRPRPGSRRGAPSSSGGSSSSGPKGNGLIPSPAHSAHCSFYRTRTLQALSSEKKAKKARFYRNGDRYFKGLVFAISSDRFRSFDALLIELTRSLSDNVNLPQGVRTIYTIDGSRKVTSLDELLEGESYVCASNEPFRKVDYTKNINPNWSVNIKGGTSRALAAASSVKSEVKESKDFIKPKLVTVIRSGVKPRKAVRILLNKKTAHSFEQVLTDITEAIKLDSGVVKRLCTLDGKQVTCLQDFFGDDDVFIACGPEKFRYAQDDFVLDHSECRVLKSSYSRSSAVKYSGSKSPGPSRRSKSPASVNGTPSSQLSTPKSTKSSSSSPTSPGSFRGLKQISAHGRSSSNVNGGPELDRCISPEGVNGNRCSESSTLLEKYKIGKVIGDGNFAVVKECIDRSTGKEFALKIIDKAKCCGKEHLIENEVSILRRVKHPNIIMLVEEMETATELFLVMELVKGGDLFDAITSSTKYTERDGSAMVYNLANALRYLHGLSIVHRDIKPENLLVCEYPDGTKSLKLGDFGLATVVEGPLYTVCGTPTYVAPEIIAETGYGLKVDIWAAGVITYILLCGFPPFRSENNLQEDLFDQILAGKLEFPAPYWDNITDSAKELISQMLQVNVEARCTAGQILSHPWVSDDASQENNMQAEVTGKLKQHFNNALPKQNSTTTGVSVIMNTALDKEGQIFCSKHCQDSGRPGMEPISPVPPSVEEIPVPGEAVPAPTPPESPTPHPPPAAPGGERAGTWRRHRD
Chain of Protein kinase C beta type (Homo sapiens) (P05771 2-671 limits assumed): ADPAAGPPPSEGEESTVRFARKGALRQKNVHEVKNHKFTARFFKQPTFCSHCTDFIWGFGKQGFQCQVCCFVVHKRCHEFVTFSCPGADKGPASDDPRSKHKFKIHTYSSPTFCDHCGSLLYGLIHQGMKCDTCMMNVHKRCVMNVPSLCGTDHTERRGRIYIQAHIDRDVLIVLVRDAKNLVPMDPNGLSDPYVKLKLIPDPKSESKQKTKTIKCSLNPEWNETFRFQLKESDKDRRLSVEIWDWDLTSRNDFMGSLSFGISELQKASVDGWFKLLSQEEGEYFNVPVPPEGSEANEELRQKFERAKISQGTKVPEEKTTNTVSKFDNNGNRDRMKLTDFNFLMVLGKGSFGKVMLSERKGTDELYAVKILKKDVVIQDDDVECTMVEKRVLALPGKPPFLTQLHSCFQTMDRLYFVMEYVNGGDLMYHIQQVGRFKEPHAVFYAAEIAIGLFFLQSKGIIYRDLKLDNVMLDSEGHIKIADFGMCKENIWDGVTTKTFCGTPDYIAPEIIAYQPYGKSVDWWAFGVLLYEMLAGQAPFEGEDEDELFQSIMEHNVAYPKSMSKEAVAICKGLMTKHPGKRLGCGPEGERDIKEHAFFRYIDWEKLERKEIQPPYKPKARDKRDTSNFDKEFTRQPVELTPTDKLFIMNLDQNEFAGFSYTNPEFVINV
Chain of Dual specificity protein kinase TTK (Homo sapiens), P33981 [S389A] (P33981 whole entry S389A): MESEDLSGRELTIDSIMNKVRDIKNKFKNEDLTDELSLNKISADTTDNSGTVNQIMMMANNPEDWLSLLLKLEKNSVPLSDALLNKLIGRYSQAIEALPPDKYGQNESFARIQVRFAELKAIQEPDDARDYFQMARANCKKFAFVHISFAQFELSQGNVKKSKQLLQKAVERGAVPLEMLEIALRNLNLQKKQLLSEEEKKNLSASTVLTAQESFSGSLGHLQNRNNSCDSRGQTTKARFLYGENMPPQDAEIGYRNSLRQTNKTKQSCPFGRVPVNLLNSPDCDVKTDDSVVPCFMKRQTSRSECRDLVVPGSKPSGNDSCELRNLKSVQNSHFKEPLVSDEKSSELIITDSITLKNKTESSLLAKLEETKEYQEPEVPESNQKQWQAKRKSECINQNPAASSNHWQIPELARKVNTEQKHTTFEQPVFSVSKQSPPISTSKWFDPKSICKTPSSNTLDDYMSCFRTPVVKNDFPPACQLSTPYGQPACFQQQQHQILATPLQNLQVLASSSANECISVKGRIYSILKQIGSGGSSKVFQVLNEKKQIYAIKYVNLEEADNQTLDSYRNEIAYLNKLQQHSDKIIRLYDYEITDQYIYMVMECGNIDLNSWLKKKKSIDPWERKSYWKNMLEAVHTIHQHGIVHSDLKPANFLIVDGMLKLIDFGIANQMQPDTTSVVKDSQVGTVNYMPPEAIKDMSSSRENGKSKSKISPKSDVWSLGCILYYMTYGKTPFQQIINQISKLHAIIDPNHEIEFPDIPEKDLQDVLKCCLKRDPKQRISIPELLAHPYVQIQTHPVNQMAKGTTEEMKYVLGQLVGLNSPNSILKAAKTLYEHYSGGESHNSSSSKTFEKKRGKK

Q: For `CN(C)C(=O)c1cc2cnc(Nc3ccc(NC(=O)CCCCCCCN=C=S)cc3)nc2n1C1CCCC1`, which inhibition (Homo sapiens) is on record?
A: The inhibition was 50%.

Q: And the inhibition [1]?
A: The inhibition was 8%.

Q: What about the inhibition [2] of the same compound?
A: Its inhibition is 27%.

Q: What about the inhibition at 10 µM (A549) of the same compound?
A: The inhibition at 10 µM was 99.2%.

Q: What about the inhibition [3] of the same compound?
A: Its inhibition is 20%.

Q: And the inhibition [4]?
A: Its inhibition is 38%.

Q: And the inhibition [5]?
A: Its inhibition is 8%.

Q: What about the inhibition [6] of the same compound?
A: Its inhibition is 76%.

Q: And the inhibition [7]?
A: Its inhibition is 33%.

Q: And the inhibition [8]?
A: Its inhibition is 0%.

Q: And the inhibition [9]?
A: The inhibition was 20%.

Q: What about the inhibition [10] of the same compound?
A: The inhibition was 1%.

Q: And the half-life at 2 µM [11]?
A: The half-life at 2 µM was 23.1 min.

Q: And the inhibition [12]?
A: The inhibition was 69%.

Q: What about the inhibition [13] of the same compound?
A: Its inhibition is 88%.

Q: And the inhibition [14]?
A: Its inhibition is 66%.

Q: What about the inhibition [15] of the same compound?
A: The inhibition was 66%.

Q: And the inhibition [16]?
A: Its inhibition is 63%.

Q: What about the inhibition (NCI-H1299) of the same compound?
A: The inhibition was “Dose-dependent effect”.

Q: What about the inhibition [17] of the same compound?
A: The inhibition was 88%.

Q: What about the inhibition [18] of the same compound?
A: Its inhibition is 34%.

— ChEMBL document CHEMBL4376814, “Novel cyclin-dependent kinase 9 (CDK9) inhibitor with suppression of cancer stemness activity against non-small-cell lung cancer” (Eur J Med Chem, 2019)
